Source: publication PMC3062473 (ChemMedChem, 2010)
pIC50, pKi: −log10 of the molar value.

What was measured:
Caspase 5 = target: T1, Caspase 5 (Homo sapiens, UniProt P51878); test: Reaction Biology caspase panel; type: biochemical; details: read-out: Caspase 5 IC50; (Z-LEHD)2-R110 substrate; three separate experiments
T1 sequence (P51878 137-327 limits assumed): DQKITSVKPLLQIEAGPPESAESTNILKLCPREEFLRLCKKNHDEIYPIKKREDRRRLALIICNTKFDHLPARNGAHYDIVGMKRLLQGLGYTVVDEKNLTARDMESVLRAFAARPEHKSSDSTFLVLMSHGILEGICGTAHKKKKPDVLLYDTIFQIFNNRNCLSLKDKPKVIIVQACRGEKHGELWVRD
T1 sequence (P51878 347-434 limits assumed): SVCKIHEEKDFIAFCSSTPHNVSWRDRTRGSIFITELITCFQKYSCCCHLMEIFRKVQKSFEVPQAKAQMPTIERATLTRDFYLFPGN

Microsomal stability = type: in vitro ADME, human; details: human, liver microsomes
Method in brief: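 Human microsomal stability, profiled by a contract lab alongside internal control compounds. Includes minus-NADPH and minus-compound control incubations.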

Caspase 10 = target: T2, Caspase 10 (Homo sapiens, UniProt Q92851); test: Reaction Biology caspase panel; type: biochemical; details: read-out: Caspase 10 IC50; (Z-LEHD)2-R110 substrate; three separate experiments
T2 sequence (Q92851 220-415 limits assumed): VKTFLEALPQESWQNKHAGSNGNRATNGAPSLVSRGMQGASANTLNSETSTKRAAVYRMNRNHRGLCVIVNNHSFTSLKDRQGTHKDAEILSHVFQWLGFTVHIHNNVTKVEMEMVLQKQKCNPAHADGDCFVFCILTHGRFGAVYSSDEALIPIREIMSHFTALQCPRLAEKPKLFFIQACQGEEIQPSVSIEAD
T2 sequence (Q92851 416-521 limits assumed): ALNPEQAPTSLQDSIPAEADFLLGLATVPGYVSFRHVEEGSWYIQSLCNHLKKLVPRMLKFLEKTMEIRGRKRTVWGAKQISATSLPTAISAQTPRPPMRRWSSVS

granzyme B = details: cited from earlier work
[1] = Aqueous degradation study by LCMS over 96 hours; type: physicochemical; details: up to 96 hours
[2] = Plasma protein binding, equilibrium dialysis in 100% plasma; type: in vitro ADME, human; details: human plasma, 100% plasma, equilibrium dialysis
Caspase 6 = target: T3, Caspase 6 (Homo sapiens, UniProt P55212); test: Reaction Biology caspase panel; type: biochemical; details: read-out: Caspase 6 IC50; (Z-DEVD)2-R110 substrate; three separate experiments
T3 sequence (P55212 24-179 limits assumed): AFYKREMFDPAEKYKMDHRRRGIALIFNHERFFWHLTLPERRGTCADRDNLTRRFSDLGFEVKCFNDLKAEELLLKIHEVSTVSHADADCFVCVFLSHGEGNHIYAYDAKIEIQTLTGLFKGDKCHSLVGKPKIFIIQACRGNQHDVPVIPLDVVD
T3 sequence (P55212 194-293 limits assumed): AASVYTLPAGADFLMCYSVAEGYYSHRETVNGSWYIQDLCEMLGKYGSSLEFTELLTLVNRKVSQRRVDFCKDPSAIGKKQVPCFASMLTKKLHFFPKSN

Caspase 8 = Caspase 8 (Homo sapiens, UniProt Q14790); details: read-out: Ki caspase 8; cited from earlier work
Caspase 8, sequence (Q14790 217-374 limits assumed): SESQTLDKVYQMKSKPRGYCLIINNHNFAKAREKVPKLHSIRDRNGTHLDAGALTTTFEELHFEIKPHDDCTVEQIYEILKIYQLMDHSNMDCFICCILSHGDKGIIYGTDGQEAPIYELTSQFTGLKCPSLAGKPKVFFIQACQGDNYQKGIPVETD
Caspase 8, sequence (Q14790 385-479 limits assumed): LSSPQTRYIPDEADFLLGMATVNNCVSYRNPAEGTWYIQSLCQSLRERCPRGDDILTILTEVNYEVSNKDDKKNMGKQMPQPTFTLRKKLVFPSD

Caspase 4 = target: T4, Caspase 4 (Homo sapiens, UniProt P49662); details: read-out: Ki caspase 4; cited from earlier work
T4 sequence (P49662 81-270 limits assumed): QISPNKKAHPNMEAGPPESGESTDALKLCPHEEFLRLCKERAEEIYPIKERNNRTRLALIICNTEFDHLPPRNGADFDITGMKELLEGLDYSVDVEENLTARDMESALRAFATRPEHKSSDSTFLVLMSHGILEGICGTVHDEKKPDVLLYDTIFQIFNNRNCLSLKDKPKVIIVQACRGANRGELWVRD
T4 sequence (P49662 290-377 limits assumed): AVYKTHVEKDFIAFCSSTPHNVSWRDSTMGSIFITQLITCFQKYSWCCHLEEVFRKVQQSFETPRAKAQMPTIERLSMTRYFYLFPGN

pIC50 (Caspase 5): 7.97 | Microsomal Stability CLint (Microsomal stability): 6.72 μL/min/mg protein | Microsomal Stability t1/2 (Microsomal stability): 206 min | pIC50 (Caspase 10): 7.18 | aqueous stability (in words) ([1]; acidic (pH 2)): very stable | aqueous stability (in words) ([1]; basic (pH 8)): moderate | aqueous stability (in words) ([1]; neutral (pH 7)): very stable | Protein Binding fraction unbound [2]: 0.420 | pIC50 (Caspase 6): < 5.00
SMILES: CC(C)(C)[C@H](NC(=O)c1ccc(N)c(Cl)c1)C(=O)N1CCC[C@H]1C(=O)N[C@H](C=O)CC(=O)O [Compound 2b, reference compound]
activity against granzyme B (granzyme B): little activity | pKi (Caspase 8): 7.00 | pKi (Caspase 4): > 9.00
